Tested on: MS2 coat protein
Assay: apparent Kd, MS2 coat protein; higher = weaker binding; RNA-MaP array; FMN 200 µM where present
How it was run: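 The apparent Kd is the median of filtered binding-curve fits, one per cluster, to green signal normalised to red-channel RNA signal and control-cluster median Fmax. The clusters were on Illumina sequencing chips, and stalled E. coli RNA polymerase had transcribed the designs on them. Titration used SNAP-549-labelled MS2 coat protein from 0.7 or 1.5 nM, doubling to 3 µM, without and then with constant ligand, in 100 mM Tris-HCl pH 7.5, 80 mM KCl, 4 mM MgCl2, BSA, DTT, yeast tRNA and Tween-20.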

[1] = designed as: OFF switch for flavin mononucleotide, no ligand
[2] = ligand present: flavin mononucleotide, designed as: OFF switch for flavin mononucleotide
[3] = designed as: ON switch for flavin mononucleotide, no ligand
[4] = ligand present: flavin mononucleotide, designed as: ON switch for flavin mononucleotide

GCCUCAUAGUAGAAGGGACUUCGGCUGUUAAGCAUCAUCUCCAUAUCACAUGAGGAUCACCCAUGUCAGGAUAUACUAAGAGGC
apparent Kd [1]: 6.95 nM | apparent Kd [2]: 14.4 nM

GCCUGCUGGCGAGGAUAUUCUGUGAGGUUCCGGCUCGUGUCUGUUACAUGAGGAUCACCCAUGUGGGAGAAGGUGUCUGUGGCC
apparent Kd [1]: 6.15 nM | apparent Kd [2]: 6.13 nM

GCGAAGAACGAGAAGGCCACUACAUGAGGAUCACCCAUGUCGUGGAGUAUUGGAGGAUAUCGAUCGGCGUCUCAUGAGGACAUA
apparent Kd [1]: 5.73 nM | apparent Kd [2]: 5.61 nM

GCGAAUAAGUGAGGAUAUACAUAAUUUAUAACUGUAGAAGGCACAAACCUCAAGACAUGAGGAUCACCCAUGUGAAAUAUCGCU
apparent Kd [1]: 31 nM | apparent Kd [2]: 81.8 nM

GCGAGCAUACAGAAGGGAUCGUCGUCGCGGCUGUCAGGAUAUGUAGCUUGGCCUAAACAUGAGGAUCACCCAUGUAUAAUGCUA
apparent Kd [3]: 111 nM | apparent Kd [4]: 18.6 nM

GCGAUAAACGAGGAUAUCGUAUCGGAAACGAUACGAGAAGGUGUAACAUGAGGAUCACCCAUGUUCCUCAACGC
apparent Kd [1]: 38.4 nM | apparent Kd [2]: 38.4 nM

GCGAUGAUCGAGAAGGCCACUACAUGAGGAUCACCCAUGUCGUGGUGUAUUGGAGGAUAUCGAUCGGCGUCUUAUGAGGACAUG
apparent Kd [1]: 5.02 nM | apparent Kd [2]: 8.26 nM

GCGAUUUUGUAAGGAUAUACACGAGUUUCAAGUGUAGAAGGUACUUACAUGAGGAUCACCCAUGUAUACAUGGAUAAUAGUCGC
apparent Kd [3]: 548 nM | apparent Kd [4]: 84.2 nM

GCGCAAACAUGAGGAUAUGUAUUAAAUAAUAAUACAGAAGGCAUGUCAAAUGACAUGAGGAUCACCCAUGUUGGCAAAAUGCGC
apparent Kd [3]: 80.6 nM | apparent Kd [4]: 15.9 nM

GCGCAAGCAUGAGGAUAUGUAUUAAAUAAUAAUACAGAAGGCAUGUCAAAUGACAUGAGGAUCACCCAUGUUGGCAAAAUGCGC
apparent Kd [3]: 45.8 nM | apparent Kd [4]: 10.5 nM

GCGCACUAAGUGAGGAUAUCGAUUUUUUUUAGGAUCGAGAAGGCACAUGAGGAUCACCCAUGUUUGACGUGCGC
apparent Kd [1]: 15.5 nM | apparent Kd [2]: 15.2 nM

GCGCAUUUUAGAUUUAUAUAAUUUUCAGAAGGUGAAUAGUCGACAUGAGGAUCACCCAUGUAUUUCAAGGAUAUGAUUUAGCGC
apparent Kd [3]: 68.6 nM | apparent Kd [4]: 13 nM

GCGCGCUAAGGAUAUACAUGAGGAUCACCCAUGUUGCUCUGAUGAGCGGGUGUAAGCUGUAGAAGGUAGAGCAA
apparent Kd [1]: 61.9 nM | apparent Kd [2]: 123 nM

GCGCUAAAACAGAAGGCCAAAUACAUGAGGAUCACCCAUGUCGAAUCAUGGAGGAUAUGUUAUUAAUUACUCGCAGAUGAGCGC
apparent Kd [3]: 104 nM | apparent Kd [4]: 11.8 nM

GCGCUGCAGCGGUGCACGAGACAUGAGGAUCACCCAUGUGACAGAAGGGACUUGUUAAAGGUAGGUCAGGAUAUGUCUUAAAAG
apparent Kd [3]: 190 nM | apparent Kd [4]: 59.8 nM

GCGGUCAACGUAGGAUAUCUUCAGCCGCAGCGCAUUGCUGUACAUGAGGAUCACCCAUGUCCUGGAGAGAAGGACGGACUGCAA
apparent Kd [3]: 145 nM | apparent Kd [4]: 23.2 nM

GCGUAAGAAUUAAUUGUGACUGACAGAAGGCAAUAGUAUGUGUCCGACAUGAGGAUCACCCAUGUUGAGGAUAUGUCUUGACGC
apparent Kd [1]: 4.64 nM | apparent Kd [2]: 5 nM

GCGUAAUAGGUGUAGCUAGUCAUUCAAGAAGGGUGGAGAACAUGAGGAUCACCCAUGUGGUUUAUACAGGAUAUUGAUAUACGC
apparent Kd [3]: 258 nM | apparent Kd [4]: 51.2 nM

GCGUACAUAUCAGGAUAUCAUAUAAUUGUUUAACUCAGUGUAUACAUGAGGAUCACCCAUGUUCUUGAGAAGGGAUAUGUACGC
apparent Kd [1]: 9.08 nM | apparent Kd [2]: 9.76 nM

GCGUACAUAUCAGGAUAUCAUAUAAUUGUUUAUCUCAGUGUAUACAUGAGGAUCACCCAUGUUCUUGAGAAGGGAUAUGUACGC
apparent Kd [1]: 8.24 nM | apparent Kd [2]: 8.68 nM

GCGUACAUCGGAGGAUAUCAUGUAAAUACAUGAGGAUCACCCAUGUCGAUGGAGACAUCGGAGAUUGAGAAGGCCGAUGUACCG
apparent Kd [3]: 157 nM | apparent Kd [4]: 8.42 nM

GCGUAUUAGGUGUAGCUAGACAUUCAAGAAGGGUGAAGAACAUGAGGAUCACCCAUGUAGUUGGUACAGGAUAUUGAUUUACGC
apparent Kd [3]: 897 nM | apparent Kd [4]: 176 nM

GCGUAUUAGGUGUAGCUAGACAUUCAAGAAGGGUGAAGAACAUGAGGAUCACCCAUGUAGUUGUUACAGGAUAUUGAUUUACGC
apparent Kd [3]: 785 nM | apparent Kd [4]: 260 nM

GCGUGGUUCUAGAAGGUGCUAGCGAUAAGCUAGCAAGGAUAUAGACAUGAGGAUCACCCAUGUCUUAGUGAAAUCGACACACGC
apparent Kd [1]: 5.35 nM | apparent Kd [2]: 5.34 nM

GCGUUAUUGUAGAAGGUACAUGAAUAUAUUUAAUACCUCAAGUAACAUGAGGAUCACCCAUGUAGUAAGGAUAUACAUAUACGC
apparent Kd [3]: 69.4 nM | apparent Kd [4]: 52.4 nM

GCGUUCUUGUAGAAGGUACAUACAAUAUCUUAUAAACACAUGACACAUGAGGAUCACCCAUGUUGUAAGGAUAUACAUGAACGC
apparent Kd [3]: 6.29 nM | apparent Kd [4]: 7.73 nM

GCGUUCUUGUAGAAGGUACAUACGACAUCUUAUAAACGCAUGACACAUGAGGAUCACCCAUGUUGUAAGGAUAUACAUGAACGC
apparent Kd [3]: 8.88 nM | apparent Kd [4]: 8.05 nM
